In PMC4126877 (Molecular cancer therapeutics, 2014):
“And” between values parts separate entries of the source, which are not always exact repeats. Equal values may be shown once. Read-outs that look alike come from different tables or passages of the source.

Legend:
Chk2 = conditions: cited from earlier work
recombinant TDP1 = recombinant TDP1 (Homo sapiens, UniProt Q9NUW8); experiment: Recombinant TDP1 gel-based assay; assay type: biochemical
Procedure, shortened: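 Gel-based cleavage assay: 1 nM 5′-[32P]-labeled single-stranded oligonucleotide with a 3′-phosphotyrosine (N14Y) incubated with 10 pM recombinant TDP1, ± inhibitor, 15 min, room temperature. Parallel reactions in HTS buffer: 1X PBS pH 7.4, 80 mM KCl, 0.01% Tween-20. Gels dried, PhosphorImager-scanned, quantified by densitometry.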

[1] = target: endogenous human TDP1 from whole cell extracts (DT40 hTDP1) (Homo sapiens, UniProt Q9NUW8); experiment: Whole cell extract; assay type: biochemical
Sequence of endogenous human TDP1 from whole cell extracts (DT40 hTDP1) (Q9NUW8 whole entry): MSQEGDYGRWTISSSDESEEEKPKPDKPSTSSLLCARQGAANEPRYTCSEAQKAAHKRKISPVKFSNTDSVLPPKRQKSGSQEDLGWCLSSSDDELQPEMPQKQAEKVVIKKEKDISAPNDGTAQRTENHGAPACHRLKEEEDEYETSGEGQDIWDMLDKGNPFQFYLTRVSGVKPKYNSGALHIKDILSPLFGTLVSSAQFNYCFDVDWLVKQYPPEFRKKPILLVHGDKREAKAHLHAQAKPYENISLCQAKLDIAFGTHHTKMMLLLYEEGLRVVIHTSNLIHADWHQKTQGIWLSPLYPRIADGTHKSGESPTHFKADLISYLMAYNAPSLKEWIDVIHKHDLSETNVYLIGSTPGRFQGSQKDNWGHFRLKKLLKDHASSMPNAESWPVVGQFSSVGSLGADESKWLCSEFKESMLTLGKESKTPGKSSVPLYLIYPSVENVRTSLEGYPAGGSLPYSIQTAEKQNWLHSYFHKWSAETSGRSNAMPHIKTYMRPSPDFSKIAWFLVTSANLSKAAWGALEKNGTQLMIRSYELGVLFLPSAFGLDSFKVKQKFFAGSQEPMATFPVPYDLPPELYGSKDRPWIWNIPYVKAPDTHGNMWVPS

recombinant human TDP2 = target: T1, recombinant human TDP2 (Homo sapiens, UniProt O95551); experiment: Recombinant TDP2 counter-screening assay; assay type: biochemical; conditions: for activity against TDP2 (in words): tested up to 111 µM
T1 sequence (O95551 1-362): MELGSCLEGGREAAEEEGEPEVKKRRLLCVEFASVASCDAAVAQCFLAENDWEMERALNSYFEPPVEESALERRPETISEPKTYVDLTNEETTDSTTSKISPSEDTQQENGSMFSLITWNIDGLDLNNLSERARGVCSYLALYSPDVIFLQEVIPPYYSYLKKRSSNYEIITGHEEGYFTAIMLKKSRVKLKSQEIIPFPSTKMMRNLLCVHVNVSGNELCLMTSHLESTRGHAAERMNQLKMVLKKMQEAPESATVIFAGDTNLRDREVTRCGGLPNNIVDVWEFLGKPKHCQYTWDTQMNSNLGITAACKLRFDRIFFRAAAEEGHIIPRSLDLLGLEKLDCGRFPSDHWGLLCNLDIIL
Procedure, shortened: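 Counter-screen: 1 nM α32P-cordycepin-3′-labeled 18-mer single-stranded oligonucleotide incubated with 25 pM recombinant human TDP2, ± inhibitor, 15 min, room temperature. Reactions terminated and processed as the TDP1 gel assays: gel run, PhosphorImager exposure, densitometry.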

DT40 hTDP1 cells = assay type: cell-based; conditions: 72 h
[2] = read-out: IC50 TDP1 REC, recombinant TDP1, WCE buffer

Sequence of recombinant TDP1 (Q9NUW8 whole entry): as the sequence (Q9NUW8 whole entry) above

SMILES | inhibition of REC-TDP1 (in words) (recombinant TDP1) | activity against TDP2 (in words) (recombinant human TDP2) | cytotoxicity (DT40 hTDP1 cells) | synergistic effect in combination with CPT (DT40 hTDP1 cells) | IC50 (recombinant TDP1; [2]) | further results
CN[C@@H]1C[C@H]2O[C@@](C)([C@@H]1OC)n1c3ccccc3c3c4c(c5c6ccccc6n2c5c31)C(=O)N[C@H]4O [7-hydroxystaurosporine (UCN-01), 7-hydroxystaurosporine] | – | – | – | – | – | inhibition of Chk2 purified from cell extract by immunoprecipitation (Chk2): found to inhibit; inhibition of recombinant Chk2 enzyme (Chk2): ineffective
O=C(O)c1ccc(-c2ccc(C=C3NC(=O)N(Cc4ccccc4F)C3=O)o2)cc1 [JLT048, 4-(5-[{[1-(2-fluorobenzyl)-2,5-dioxo-4-imidazolidinylidene]methyl]}-2furyl)benzoic acid] | inhibited REC-TDP1 at low micromolar concentrations | also inhibited TDP2, albeit with higher IC50 values | did not exhibit any cytotoxicity | no synergistic effect | – | IC50 (recombinant TDP1): 7.7 ± 1.8 µM; IC50 ([1]; IC50 TDP1 WCE, WCE buffer): 115 µM and 148 µM; IC50 (recombinant human TDP2): 32 ± 10 µM
Cc1ccc(Nc2nn3c(=O)c4ccccc4nc3s2)cc1C [NCGC00183674] | inhibited REC-TDP1 at low micromolar concentrations | only marginal activity against TDP2 at 111 µM | did not exhibit any cytotoxicity | no synergistic effect | 12.1 ± 1.7 µM | IC50 ([1]; read-out: IC50 TDP1 WCE, WCE buffer): 51 µM and 59 µM; selectivity for TDP1 versus TDP2 (recombinant human TDP2): higher selectivity for TDP1; IC50 (recombinant human TDP2; read-out: IC50 TDP2 REC, recombinant TDP2): > 111 µM
O=c1c2ccccc2nc2sc(Nc3ccc4c(c3)CCC4)nn12 [NCGC00183964] | – | – | – | – | 81 µM | reduction in potency, WCE buffer vs HTS buffer (recombinant TDP1; REC-TDP1): 25 fold
